Measurements from ChEMBL document CHEMBL5316332 (J Med Chem, 2023).
The source made the active and inactive calls. No cut-off for these calls is given here.

How the values were obtained:
[1] = target: T1, Bone morphogenetic protein receptor type-2 (Homo sapiens, UniProt Q13873); test: Inhibition of recombinant C-terminal 6His-tagged human BMPR2 (188 to 517 residues) expressed in Escherichia coli Rosetta assessed as apparent inhibition constant using ATP as substrate incubated for 30 mins by Morrison plot analysis; settings: read-out: Ki(app)
T1 sequence (Q13873 whole entry): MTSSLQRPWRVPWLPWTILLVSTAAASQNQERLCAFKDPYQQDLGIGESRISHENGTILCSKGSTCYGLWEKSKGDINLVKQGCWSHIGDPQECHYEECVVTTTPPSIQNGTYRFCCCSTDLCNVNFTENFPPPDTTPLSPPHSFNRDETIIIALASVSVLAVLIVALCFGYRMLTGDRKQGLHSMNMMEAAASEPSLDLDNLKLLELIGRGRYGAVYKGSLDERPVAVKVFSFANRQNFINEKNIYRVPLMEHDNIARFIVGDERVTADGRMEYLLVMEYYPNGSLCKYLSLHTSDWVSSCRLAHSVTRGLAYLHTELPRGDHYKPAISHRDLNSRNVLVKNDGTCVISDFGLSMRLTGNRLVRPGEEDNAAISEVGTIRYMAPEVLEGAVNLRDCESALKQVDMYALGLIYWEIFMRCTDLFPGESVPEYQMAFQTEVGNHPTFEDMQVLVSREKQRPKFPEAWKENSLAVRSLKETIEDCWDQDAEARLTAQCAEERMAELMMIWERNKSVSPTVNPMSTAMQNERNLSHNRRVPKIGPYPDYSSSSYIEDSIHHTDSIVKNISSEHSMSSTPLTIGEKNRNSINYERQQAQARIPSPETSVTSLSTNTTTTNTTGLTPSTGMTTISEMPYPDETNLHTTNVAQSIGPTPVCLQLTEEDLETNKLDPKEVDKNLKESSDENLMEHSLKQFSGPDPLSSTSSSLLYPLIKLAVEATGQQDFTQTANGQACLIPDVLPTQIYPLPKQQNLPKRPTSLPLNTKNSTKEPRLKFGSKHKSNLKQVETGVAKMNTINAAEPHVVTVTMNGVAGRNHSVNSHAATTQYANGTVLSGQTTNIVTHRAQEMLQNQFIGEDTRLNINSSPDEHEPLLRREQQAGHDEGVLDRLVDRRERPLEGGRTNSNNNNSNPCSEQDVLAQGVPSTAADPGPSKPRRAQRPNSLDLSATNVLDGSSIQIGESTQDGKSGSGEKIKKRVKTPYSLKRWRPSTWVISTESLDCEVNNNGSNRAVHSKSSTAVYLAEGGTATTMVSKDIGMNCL
Summary of the method: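 Purified His-tagged BMPR2 kinase domain with no peptide substrate (intrinsic ATPase). 10 μM ATP, 0.02% Tween-20, kinase buffer, 50 μL, enzyme level optimized for initial-velocity conditions. 30 min at 30 °C. Leftover ATP read by Kinase-Glo luminescence, with no-kinase controls. Kiapp from a modified Morrison equation fitted to normalized fractional activity, assuming no specific inhibition mode.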

[2] = target: Bone morphogenetic protein receptor type-1A (Homo sapiens, UniProt P36894); test: Inhibition of BMPR1A (unknown origin) by LanthaScreen TR-FRET assay
Summary of the method: (§1)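 Outsourced SelectScreen profiling using a LanthaScreen TR-FRET binding format, in which a tight-binding tracer is displaced from the kinase.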

[3] = target: T2, Activin receptor type-1B (Homo sapiens) (UniProt P36896); test: Inhibition of ACVR1B (unknown origin) by Z'-LYTE assay
T2 sequence (whole entry): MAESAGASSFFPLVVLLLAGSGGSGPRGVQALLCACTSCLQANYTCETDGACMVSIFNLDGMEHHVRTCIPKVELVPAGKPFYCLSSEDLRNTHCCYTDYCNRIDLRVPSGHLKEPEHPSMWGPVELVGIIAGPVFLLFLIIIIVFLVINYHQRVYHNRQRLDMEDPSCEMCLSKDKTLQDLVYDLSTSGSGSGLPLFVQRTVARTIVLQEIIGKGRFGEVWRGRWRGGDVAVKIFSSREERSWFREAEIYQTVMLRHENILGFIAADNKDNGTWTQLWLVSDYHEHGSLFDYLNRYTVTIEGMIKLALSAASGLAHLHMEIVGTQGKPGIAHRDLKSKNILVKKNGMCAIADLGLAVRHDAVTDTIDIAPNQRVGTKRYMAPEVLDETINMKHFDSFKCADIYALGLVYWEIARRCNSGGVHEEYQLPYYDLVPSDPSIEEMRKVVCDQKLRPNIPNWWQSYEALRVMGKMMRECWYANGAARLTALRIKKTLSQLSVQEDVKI
Summary of the method: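 Outsourced SelectScreen profiling by Z'-LYTE, a fluorescence coupled-enzyme kinase activity assay based on protease sensitivity of nonphosphorylated versus phosphorylated peptide.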

[4] = target: Bone morphogenetic protein receptor type-1B (Homo sapiens, UniProt O00238); test: Inhibition of BMPR1B (unknown origin) by LanthaScreen TR-FRET assay; summary of the method: as §1
TGF-beta receptor type-2 = TGF-beta receptor type-2 (Homo sapiens, UniProt P37173); test: Inhibition of TGFBR2 (unknown origin) by LanthaScreen TR-FRET assay; summary of the method: as §1
Activin receptor type-2B = Activin receptor type-2B (Homo sapiens, UniProt Q13705); test: Inhibition of ACVR2B (unknown origin) by LanthaScreen TR-FRET assay; summary of the method: as §1
[5] = Metabolic stability in mouse liver microsomes assessed as half life at 2 uM and mesured upto 60 mins in presence of NADPH by UHPLC-MS analysis; type: ADME, Microsome; settings: microsomes, 1 h, 2 µM
[6] = Metabolic stability in human liver microsomes assessed as half life at 2 uM and mesured upto 60 mins in presence of NADPH by UHPLC-MS analysis; type: ADME, Microsome; settings: microsomes, 1 h, 2 µM
[7] = Inhibition of BMP signalling pathway in BMP2-stimulated human HEK293T cells expressing BRE and luciferase reporter assessed as inhibition of luciferase transactivation by measuring BRE-reporter activity preincubated for 30 mins followed by BMP2 stimulation and measured after 6 hrs by Bright-GLO mediated luciferase assay; type: cell-based; settings: HEK-293T
Summary of the method: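 293T cells stably carrying a BMP-responsive-element luciferase reporter, 2 × 10^4 per well, attached overnight in phenol-red-free DMEM with 2 mM glycine and 2% heat-inactivated FBS. Pretreated 30 min with inhibitor, then 5 ng/mL BMP2 for 6 h. Bright-Glo luminescence read; IC50 by nonlinear regression.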

Chain of Bone morphogenetic protein receptor type-1A (P36894 whole entry): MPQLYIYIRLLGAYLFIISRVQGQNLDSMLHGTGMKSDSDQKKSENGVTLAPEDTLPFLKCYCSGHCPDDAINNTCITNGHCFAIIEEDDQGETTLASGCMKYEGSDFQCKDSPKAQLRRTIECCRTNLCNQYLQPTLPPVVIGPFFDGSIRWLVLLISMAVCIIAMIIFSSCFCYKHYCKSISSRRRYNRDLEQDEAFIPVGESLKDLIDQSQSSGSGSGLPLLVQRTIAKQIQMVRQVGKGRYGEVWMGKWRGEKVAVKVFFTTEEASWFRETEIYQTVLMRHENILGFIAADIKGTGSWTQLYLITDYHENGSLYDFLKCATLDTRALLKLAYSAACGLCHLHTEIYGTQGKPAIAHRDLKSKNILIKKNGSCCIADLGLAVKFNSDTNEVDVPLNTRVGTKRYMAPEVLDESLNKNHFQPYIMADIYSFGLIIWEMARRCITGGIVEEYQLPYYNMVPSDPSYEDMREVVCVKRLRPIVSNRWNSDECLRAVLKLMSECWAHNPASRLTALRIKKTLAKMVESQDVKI
Chain of TGF-beta receptor type-2 (P37173 whole entry): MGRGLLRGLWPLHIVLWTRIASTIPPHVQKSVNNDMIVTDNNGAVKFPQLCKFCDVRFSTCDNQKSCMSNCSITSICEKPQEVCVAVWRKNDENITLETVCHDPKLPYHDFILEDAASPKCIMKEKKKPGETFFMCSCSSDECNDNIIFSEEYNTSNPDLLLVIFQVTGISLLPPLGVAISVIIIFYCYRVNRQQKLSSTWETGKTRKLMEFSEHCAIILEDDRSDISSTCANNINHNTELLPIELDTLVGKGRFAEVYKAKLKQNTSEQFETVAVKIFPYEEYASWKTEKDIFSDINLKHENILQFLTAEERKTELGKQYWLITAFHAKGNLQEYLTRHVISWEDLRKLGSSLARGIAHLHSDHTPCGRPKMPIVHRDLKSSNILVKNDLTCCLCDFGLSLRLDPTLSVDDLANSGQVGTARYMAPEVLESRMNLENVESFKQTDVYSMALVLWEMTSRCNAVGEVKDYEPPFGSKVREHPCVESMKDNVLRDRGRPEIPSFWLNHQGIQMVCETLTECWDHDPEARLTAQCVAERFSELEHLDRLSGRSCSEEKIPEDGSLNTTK
Chain of Bone morphogenetic protein receptor type-1B (O00238 whole entry): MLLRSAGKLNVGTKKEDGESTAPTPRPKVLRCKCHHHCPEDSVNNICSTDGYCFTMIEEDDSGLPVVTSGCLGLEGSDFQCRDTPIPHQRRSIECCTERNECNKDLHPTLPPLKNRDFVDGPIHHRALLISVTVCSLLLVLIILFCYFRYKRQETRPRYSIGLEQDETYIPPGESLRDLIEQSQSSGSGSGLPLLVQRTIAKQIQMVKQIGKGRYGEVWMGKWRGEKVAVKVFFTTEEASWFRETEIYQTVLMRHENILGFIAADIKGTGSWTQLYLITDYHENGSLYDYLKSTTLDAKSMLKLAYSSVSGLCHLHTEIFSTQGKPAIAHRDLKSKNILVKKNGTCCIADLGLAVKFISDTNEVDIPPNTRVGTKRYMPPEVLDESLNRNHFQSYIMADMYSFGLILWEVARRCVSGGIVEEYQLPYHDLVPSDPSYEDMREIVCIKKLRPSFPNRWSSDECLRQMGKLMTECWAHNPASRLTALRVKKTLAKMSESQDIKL
Chain of Activin receptor type-2B (Q13705 whole entry): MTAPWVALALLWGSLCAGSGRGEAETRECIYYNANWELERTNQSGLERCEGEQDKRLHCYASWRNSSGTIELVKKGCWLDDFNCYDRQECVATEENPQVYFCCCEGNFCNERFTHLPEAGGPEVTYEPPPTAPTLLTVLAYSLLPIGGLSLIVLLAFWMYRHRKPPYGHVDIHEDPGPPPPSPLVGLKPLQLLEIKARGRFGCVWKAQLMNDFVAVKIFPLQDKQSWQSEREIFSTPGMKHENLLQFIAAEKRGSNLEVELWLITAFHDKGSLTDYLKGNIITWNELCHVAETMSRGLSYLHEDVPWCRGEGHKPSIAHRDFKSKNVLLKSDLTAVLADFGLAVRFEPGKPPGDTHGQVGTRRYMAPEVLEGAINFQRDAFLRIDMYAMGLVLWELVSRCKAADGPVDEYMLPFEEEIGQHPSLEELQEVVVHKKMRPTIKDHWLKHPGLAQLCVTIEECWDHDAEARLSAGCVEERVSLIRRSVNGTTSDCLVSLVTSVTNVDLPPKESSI

SMILES	Ki [1]	IC50 [2]	inhibition [3]	IC50 [4]	inhibition (TGF-beta receptor type-2)	inhibition (Activin receptor type-2B)	t1/2 [5]	t1/2 [6]	IC50 [7]	inhibition [2]	inhibition [4]
NC(=O)c1cccc(CNC(=O)c2ccc3nc(-c4ccc5cnccc5c4)n(C4CCCC4)c3c2)c1	8 nM	> 1000 nM	inactive	> 1000 nM	inactive	inactive	45 min	80 min	6190 nM	–	–
CNC(=O)CCc1ccc(C(=O)NCc2cccc(N3CCN(c4nc(Nc5cccc(S(N)(=O)=O)c5)ncc4OC)CC3)c2)cc1	20.6 nM	–	inactive	–	inactive	inactive	7 min	22 min	4870 nM	inactive	inactive
CNC(=O)[C@@H]1CC[C@@H](n2c(-c3ccc4cnccc4c3)nc3ccc(C(=O)NCc4cccc(C(N)=O)c4)cc32)C1	6.2 nM	> 1000 nM	inactive	> 1000 nM	inactive	inactive	–	–	24100 nM	–	–
COc1cnc(Nc2cccc(S(N)(=O)=O)c2)nc1N1CCN(c2ccccc2)C(=O)C1	7 nM	–	inactive	–	inactive	inactive	40 min	305 min	6920 nM	inactive	inactive
